The target of assay [1] is Apoptosis regulator Bcl-2 (Homo sapiens, UniProt P10415). Description: Displacement of fluorescently-tagged BH3 peptide from Bcl-2 by chemiluminescent nitrogen detection method. Put shortly:
(§1)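 Solution-phase competition binding in HTS format. Inhibitors compete with a fluorescently tagged BH3 peptide for Bcl-2 or Bcl-xL. Library compounds were first screened at one fixed concentration. Hits exceeding three standard deviations above assay error were then run in a multi-point dilution series, and Ki values were derived from that series.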

The target of the next assay is Bcl-2-like protein 1 (Homo sapiens, UniProt Q07817). The assay can be described thus: Displacement of fluorescently-tagged BH3 peptide from Bcl-XL by chemiluminescent nitrogen detection method. The procedure, abridged:
as §1

SMILES strings stand for the structures.

Sequence of Apoptosis regulator Bcl-2 (P10415 whole entry): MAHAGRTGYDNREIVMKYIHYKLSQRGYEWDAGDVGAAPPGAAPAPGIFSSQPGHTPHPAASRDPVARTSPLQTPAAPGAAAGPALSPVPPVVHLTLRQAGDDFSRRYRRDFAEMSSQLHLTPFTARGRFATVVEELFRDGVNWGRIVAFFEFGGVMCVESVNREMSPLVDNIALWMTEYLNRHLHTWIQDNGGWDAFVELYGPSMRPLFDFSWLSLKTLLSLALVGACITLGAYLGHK
Sequence of Bcl-2-like protein 1 (Q07817 whole entry): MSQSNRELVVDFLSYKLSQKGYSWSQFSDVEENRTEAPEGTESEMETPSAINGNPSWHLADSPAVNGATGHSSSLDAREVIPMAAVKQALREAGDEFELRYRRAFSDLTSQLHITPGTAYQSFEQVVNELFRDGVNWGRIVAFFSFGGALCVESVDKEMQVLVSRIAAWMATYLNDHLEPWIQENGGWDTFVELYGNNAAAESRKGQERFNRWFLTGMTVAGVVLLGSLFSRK

Turning to `CN(C)CCNC(=O)[C@H]1[C@H](CO)[C@H]2Cn3c(cccc3=O)[C@@H]1N2c1nc(-c2ccc(Cl)cc2)c(-c2ccccc2)s1`, the Ki in assay [1] was found to be 1.3 µM; on Bcl-2-like protein 1, 6.6 µM.

As to `O=C(NCCCN1CCCC1)[C@H]1[C@H](CO)[C@H]2Cn3c(cccc3=O)[C@@H]1N2c1nc(-c2ccc(Cl)cc2)c(-c2ccccc2)s1`, the Ki in assay [1] was 1.6 µM; on Bcl-2-like protein 1, 7.8 µM.

Regarding `CN(C)CCNC(=O)[C@@H]1[C@@H](CO)[C@@H]2Cn3c(cccc3=O)[C@H]1N2c1nc(-c2ccc(Cl)cc2)c(-c2ccccc2)s1`, the Ki is 2 µM in assay [1] and 5.7 µM on Bcl-2-like protein 1.

On to `O=C(N[C@@H]1CCN(Cc2ccccc2)C1)[C@H]1[C@H](CO)[C@H]2Cn3c(cccc3=O)[C@H]2N1CC1CCCCC1`, for which the Ki is 7.8 µM in assay [1] and over 100 µM on Bcl-2-like protein 1.

On to `O=C(N[C@H]1CCN(Cc2ccccc2)C1)[C@H]1[C@H](CO)[C@H]2Cn3c(cccc3=O)[C@H]2N1CC1CCCCC1`, for which the figures for the inhibition constant (Ki) (in assay [1]; at Bcl-2-like protein 1) were 4.1 µM and over 100 µM, respectively.

Regarding `O=C(NC1Cc2ccccc2C1)[C@H]1[C@H](CO)[C@H]2Cn3c(cccc3=O)[C@H]2N1CC1CCCCC1`, the Ki was 5.4 µM in assay [1] and over 100 µM at Bcl-2-like protein 1.

Turning to `O=C(NCc1ccc(Oc2ccccc2)cc1)[C@H]1[C@H](CO)[C@H]2Cn3c(cccc3=O)[C@H]2N1CC1CCCCC1`, the Ki was 8.4 µM in assay [1] and over 100 µM at Bcl-2-like protein 1.

With `O=C(NCCCN1CCCC1)[C@@H]1[C@@H](CO)[C@@H]2Cn3c(cccc3=O)[C@H]1N2c1nc(-c2ccc(Cl)cc2)c(-c2ccccc2)s1`, the Ki in assay [1] stood at 3 µM; at Bcl-2-like protein 1, 5.7 µM.

For `O=C([C@@H]1[C@@H](CO)[C@@H]2Cn3c(cccc3=O)[C@@H]2N1Cc1ccc(Oc2ccccc2)cc1)N1CCC(c2ccc(F)cc2)CC1`, the inhibitory constant (Ki) in assay [1] is 6.8 µM; at Bcl-2-like protein 1 it was over 100 µM.

Regarding `O=C(NCCN1CCCCC1)[C@@H]1[C@@H](CO)[C@@H]2Cn3c(cccc3=O)[C@H]1N2c1nc(-c2ccc(Cl)cc2)c(-c2ccccc2)s1`, the Ki in assay [1] is 2.5 µM; at Bcl-2-like protein 1, 6 µM.

On to `COCCNC(=O)[C@@H]1[C@@H](CO)[C@@H]2Cn3c(cccc3=O)[C@H]1N2c1nc(-c2ccc(Cl)cc2)c(-c2ccccc2)s1`, for which the inhibition constant (Ki) is 4.3 µM in assay [1] and over 100 µM on Bcl-2-like protein 1.

Turning to `COCCNC(=O)[C@H]1[C@H](CO)[C@H]2Cn3c(cccc3=O)[C@@H]1N2c1nc(-c2ccc(Cl)cc2)c(-c2ccccc2)s1`, the Ki was 14 µM in assay [1] and over 100 µM on Bcl-2-like protein 1.

Turning to `O=C([C@@H]1[C@@H](CO)[C@@H]2Cn3c(cccc3=O)[C@@H]2N1Cc1ccc(Cl)c(Cl)c1)N1CCC(Cc2ccccc2)CC1`, the Ki in assay [1] was 1.2 µM; at Bcl-2-like protein 1 it was over 100 µM.

With `O=C([C@@H]1[C@@H](CO)[C@@H]2Cn3c(cccc3=O)[C@@H]2N1Cc1ccc(Oc2ccccc2)cc1)N1CCC(Cc2ccccc2)CC1`, the Ki in assay [1] was 5.2 µM; on Bcl-2-like protein 1, over 100 µM.

On to `O=C(NCCN1CCCCC1)[C@H]1[C@H](CO)[C@H]2Cn3c(cccc3=O)[C@@H]1N2c1nc(-c2ccc(Cl)cc2)c(-c2ccccc2)s1`, for which the inhibition constant Ki in assay [1] stood at 1.5 µM; at Bcl-2-like protein 1, 11 µM.

`O=C([C@@H]1[C@@H](CO)[C@@H]2Cn3c(cccc3=O)[C@@H]2N1Cc1ccc(Cl)c(Cl)c1)N1CCC(c2ccc(F)cc2)CC1`: the Ki in assay [1] was 2.2 µM; at Bcl-2-like protein 1, over 100 µM.

Broadly, the Ki is a dissociation constant, usually derived from enzyme kinetics or from competition with a known ligand. Higher therefore signals lower affinity.

The values are drawn from ChEMBL document CHEMBL1138601, “Diversity-oriented synthesis of a cytisine-inspired pyridone library leading to the discovery of novel inhibitors of Bcl-2” (Bioorg Med Chem Lett, 2009).
